Laboratory results reported in publication PMC6044864 (ACS Omega, 2017).

What was measured:
HeLa cells = settings: cited from earlier work
human erythrocytes = settings: cited from earlier work
bacteria = settings: cited from earlier work
Candida albicans cells = settings: cited from earlier work
[1] = test system: Trichosporon beigelii cells; settings: cited from earlier work
Photodegradation = assay type: physicochemical; settings: photostability; 10 μmol·L^–1 in 60% ACN/H2O/0.09% TFA; laser 440 nm; 0 to 50 min
In short: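 Test compound was irradiated in solution at room temperature with a pulsed 10 Hz laser at 440 nm for 50 min. UV/vis absorption spectra were recorded before irradiation and every 5 min. Absorbance maximum at 440 nm was plotted against time, and the change was taken as the difference between initial and final readings.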

Difference of absorbance at 440 nm in 50 min of exposure to light (Photodegradation)	Substance	Cell penetration and nuclear localisation (HeLa cells)	Hemolytic effect (human erythrocytes)	Growth inhibition of bacteria (bacteria)	Growth inhibition of Candida albicans cells (Candida albicans cells)	Cell penetration and nuclear localisation [1]
–	TAT peptide (47-58): carboxyl-free analogue of TAT(47-57)-NH2	penetrate, and localize in the nucleus	without hemolytic effect	inhibit the growth	inhibit the growth	penetrate, and localize in the nucleus
0.022	5(6)-carboxyfluorescein [FAM]	–	–	–	–	–
